Calls of active or inactive are those of the source. The rule behind the calls is not given here.
Columns and labels:
Homo sapiens [1] = test: Toxicity in human patient infected with Influenza virus assessed as beta-N-Acetyl-D-glucosaminidase at 600 mg, iv; format: organism-based; details: in vivo
How it was run: (§1)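 One IV dose of 300 or 600 mg or placebo was given to adults with influenza. Blood (hematology, biochemistry) and urine (including NAG, β2- and α1-microglobulin, protein) were sampled at baseline, day 3 and day 14 by blinded technicians. Adverse-event incidence versus placebo was compared by Fisher's exact test.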

Homo sapiens [2] = test: Toxicity in human patient infected with Influenza virus assessed as urine containing albumine at 600 mg, iv; format: organism-based; details: in vivo
How it was run: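 Subjects received a single intravenous peramivir dose (300 or 600 mg) or placebo, infused over a median of 0.63 h. Urinalysis covered protein, albumin and sediment, among other analytes. Urine was collected at baseline and on days 3 and 14 and tested by blinded technicians. Incidence in the safety population (n = 298 treated) was compared with placebo by Fisher's exact test.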

Homo sapiens [3] = test: Toxicity in human patient infected with Influenza virus assessed as decrease in total Protein at 600 mg, iv; format: organism-based; details: in vivo; how it was run: as §1
Homo sapiens [4] = test: Toxicity in human patient infected with Influenza virus assessed as lymphocyte morphology abnormal at 600 mg, iv; format: organism-based; details: in vivo
How it was run: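 Adults with seasonal influenza received one intravenous infusion of peramivir (300 or 600 mg) or matching placebo; the median infusion lasted 0.63 h. Blood for haematology, including the white-cell differential, was taken at baseline and on days 3 and 14. Tests were run by blinded technicians. Adverse-event incidence in the 298-subject safety population was compared with placebo by Fisher's exact test.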

Homo sapiens [5] = test: Toxicity in human patient infected with Influenza virus assessed as nasopharyngitis at 600 mg, iv; format: organism-based; details: in vivo
How it was run: (§2)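 In this randomized trial, subjects received a single intravenous infusion of peramivir (300 mg or 600 mg) or matching placebo; the median infusion lasted 0.63 h. Subjects were followed at visits on days 1, 2 (optional), 3, 5, 9 and 14. Adverse-event incidences across the 298 treated subjects were compared with placebo using Fisher's exact test.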

Homo sapiens [6] = test: Toxicity in human patient infected with Influenza virus assessed as increase in blood phosphate at 600 mg, iv; format: organism-based; details: in vivo; how it was run: as §1
Influenza A virus [7] = test: Antiviral activity against Influenza A virus H3N2 infected in human patient assessed as alleviation time of symptoms at 300 mg, iv (reference value: 81 hrs); format: functional
Influenza A virus [8] = test: Antiviral activity against Influenza A virus H3N2 infected in human patient assessed as alleviation time of symptoms at 600 mg, iv (reference value: 81 hrs); format: functional
[9] = test system: unidentified influenza virus; test: Antiviral activity against Influenza virus infected in human patient assessed as reduction in fever at 300 mg, iv after 24 hrs; format: functional, organism-based
How it was run: (§3)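 A single IV dose of 300 or 600 mg or placebo was given to adults with seasonal influenza. The outcome was the proportion of subjects with postbaseline normal temperature (<37.0°C). Groups were compared by Mantel-Haenszel test stratified for smoking and baseline composite symptom score.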

[10] = test system: unidentified influenza virus; test: Antiviral activity against Influenza virus infected in human patient assessed as reduction in fever at 600 mg, iv after 24 hrs; format: functional, organism-based; how it was run: as §3
Influenza A virus [11] = test: Antiviral activity against influenza A virus H1N1 infected in MDCK cells assessed as inhibition of neuraminidase activity by fluorimetric assay; format: functional, organism-based
How it was run: (§4)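 Viruses were isolated from baseline patient swabs on MDCK cells. Neuraminidase inhibition was measured by a standard fluorometric assay. IC50 came from plotting percent inhibition of neuraminidase activity against inhibitor concentration, reported as mean ± SD of three independent experiments.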

Influenza A virus [12] = test: Antiviral activity against influenza A virus H3N2 infected in MDCK cells assessed as inhibition of neuraminidase activity by fluorimetric assay; format: functional, organism-based; how it was run: as §4
Influenza A virus [13] = test: Antiviral activity against influenza A virus infected in MDCK cells assessed as inhibition of neuraminidase activity by fluorimetric assay; format: functional, organism-based; how it was run: as §4
Influenza B virus = test: Antiviral activity against influenza B virus infected in MDCK cells assessed as inhibition of neuraminidase activity by fluorimetric assay; format: functional, organism-based; how it was run: as §4
Influenza A virus [14] = test: Antiviral activity against Influenza A virus H1N1 infected in human patient assessed as alleviation time of symptoms at 300 mg, iv (reference value: 81.4 hrs); format: functional
Influenza A virus [15] = test: Antiviral activity against Influenza A virus H1N1 infected in human patient assessed as alleviation time of symptoms at 600 mg, iv (reference value: 81.4 hrs); format: functional
[16] = test system: unidentified influenza virus; test: Antiviral activity against Influenza virus infected in human patient assessed as resumption time of usual activities at 300 mg, iv; format: functional
Homo sapiens [17] = test: Toxicity in human patient infected with Influenza virus assessed as occurrence of bronchitis at 300 mg, iv; format: organism-based; details: in vivo; how it was run: as §2
Homo sapiens [18] = test: Toxicity in human patient infected with Influenza virus assessed as occurrence of otitis at 600 mg, iv; format: organism-based; details: in vivo; how it was run: as §2
[19] = test system: unidentified influenza virus; test: Antiviral activity against Influenza virus infected in human patient assessed as decrease in virus-positive patients at 300 mg, iv on day 3; format: functional
How it was run: (§5)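 Nasal and throat swabs were taken at baseline and on days 2, 3, 5 and 9, held in 2 ml transport medium, and titrated on MDCK cells in triplicate: 10-fold dilutions, 3 μg/ml trypsin, 1 h adsorption, washes, then 3 days at 37°C. CPE gave TCID50/ml by Spearman-Karber; positive meant ≥1.1 log10 TCID50/ml. Proportions were compared by Mantel-Haenszel test stratified for smoking and baseline score.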

[20] = test system: unidentified influenza virus; test: Antiviral activity against Influenza virus infected in human patient assessed as decrease in virus-positive patients at 600 mg, iv on day 3; format: functional; how it was run: as §5
[21] = test system: unidentified influenza virus; test: Antiviral activity against Influenza virus infected in human patient assessed as decrease in virus-positive patients at 300 mg, iv on day 9; format: functional; how it was run: as §5
[22] = test system: unidentified influenza virus; test: Antiviral activity against Influenza virus infected in human patient assessed as decrease in virus-positive patients at 600 mg, iv on day 9; format: functional; how it was run: as §5
Homo sapiens [23] = test: Toxicity in human patient infected with Influenza virus assessed as occurrence of diarrhea at 300 mg, iv; format: organism-based; details: in vivo; how it was run: as §2
Homo sapiens [24] = test: Toxicity in human patient infected with Influenza virus assessed as occurrence of diarrhea at 600 mg, iv; format: organism-based; details: in vivo; how it was run: as §2
Homo sapiens [25] = test: Toxicity in human patient infected with Influenza virus assessed as occurrence of nausea at 300 mg, iv; format: organism-based; details: in vivo; how it was run: as §2
Homo sapiens [26] = test: Toxicity in human patient infected with Influenza virus assessed as occurrence of nausea at 600 mg, iv; format: organism-based; details: in vivo; how it was run: as §2
Homo sapiens [27] = test: Toxicity in human patient infected with Influenza virus assessed as prolongation of electrocardiogram QT interval at 300 mg, iv; format: organism-based; details: in vivo
Homo sapiens [28] = test: Toxicity in human patient infected with Influenza virus assessed as increase in blood glucose level at 600 mg, iv; format: organism-based; details: in vivo; how it was run: as §1
Homo sapiens [29] = test: Toxicity in human patient infected with Influenza virus assessed as increase in blood creatinine level at 600 mg, iv; format: organism-based; details: in vivo; how it was run: as §1
Plasma [30] = test: Plasma concentration in human at 300 mg, iv; format: ADME
How it was run: (§6)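 Subjects received a single IV infusion of 300 or 600 mg (mean 5.0 or 10.0 mg/kg; median infusion 0.63 h). Plasma was sampled just before the infusion ended, and on days 2 and 3. Samples were deproteinized and run on C18 LC/MS-MS. Values are medians at end of infusion, 18–24 h and 36–48 h after infusion.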

Plasma [31] = test: Plasma concentration in human at 600 mg, iv; format: ADME; how it was run: as §6
Plasma [32] = test: Plasma concentration in human at 300 mg, iv after 18 to 24 hrs; format: ADME, organism-based; details: in vivo; how it was run: as §6
Plasma [33] = test: Plasma concentration in human at 600 mg, iv after 18 to 24 hrs; format: ADME, organism-based; details: in vivo; how it was run: as §6
Plasma [34] = test: Plasma concentration in human at 300 mg, iv after 36 to 48 hrs; format: ADME, organism-based; details: in vivo; how it was run: as §6

SMILES: CCC(CC)[C@H](NC(C)=O)[C@@H]1[C@H](O)[C@@H](C(=O)O)C[C@H]1NC(=N)N [PERAMIVIR ANHYDROUS]
- Activity (Homo sapiens [1]): Toxic
- Activity (Homo sapiens [2]): Toxic
- Activity (Homo sapiens [3]): Toxic
- Activity (Homo sapiens [4]): Toxic
- Activity (Homo sapiens [5]): Toxic
- Activity (Homo sapiens [6]): Toxic
- Time (Influenza A virus [7]): 76.1 h
- Time (Influenza A virus [8]): 50.5 h
- Activity [9]: Active
- Activity [10]: Active
- IC50 (Influenza A virus [11]): 9.43 nM
- IC50 (Influenza A virus [12]): 3.51 nM
- IC50 (Influenza A virus [13]): 1.72 nM
- IC50 (Influenza B virus): 3 nM
- Time (Influenza A virus [14]): 52.5 h
- Time (Influenza A virus [15]): 62.6 h
- Time [16]: 125.6 h
- Activity (Homo sapiens [17]): 3%
- Activity (Homo sapiens [18]): 1%
- inhibition (INH) [19]: 36.8%
- inhibition (INH) [20]: 25.8%
- inhibition (INH) [21]: 0%
- inhibition (INH) [22]: 1.1%
- Activity (Homo sapiens [23]): 14.1%
- Activity (Homo sapiens [24]): 15.2%
- Activity (Homo sapiens [25]): 3%
- Activity (Homo sapiens [26]): 6.1%
- Activity (Homo sapiens [27]): 2%
- Activity (Homo sapiens [28]): Toxic
- Activity (Homo sapiens [29]): Toxic
- Cp (Plasma [30]): 18100 ng/mL
- Cp (Plasma [31]): 36300 ng/mL
- Cp (Plasma [32]): 14.8 ng/mL
- Cp (Plasma [33]): 32.8 ng/mL
- Cp (Plasma [34]): 5.01 ng/mL

Source: ChEMBL document CHEMBL1671747, “Efficacy and safety of intravenous peramivir for treatment of seasonal influenza virus infection” (Antimicrob Agents Chemother, 2010)
